Measurements reported in PMC4152390 (Neuropharmacology, 2014).

Legend:
DAT = DAT (Rattus norvegicus, UniProt P23977); assay: [3H]dopamine uptake inhibition in rat brain synaptosomes; type: biochemical; conditions: selectivity from uptake IC50 values at DAT and SERT
Procedure, shortened: (§1)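 Synaptosomes came from male Sprague-Dawley rats: striatum for DAT, and whole brain minus striatum and cerebellum for NET and SERT. Uptake ran in pH 7.4 Krebs-phosphate buffer (pargyline, BSA, ascorbate) with test compound, [3H]dopamine, [3H]norepinephrine or 5 nM [3H]serotonin, and unlabeled blockers of competing transporters. It was stopped by filtration and counted by scintillation.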

NET = NET (Rattus norvegicus, UniProt Q63380); assay: [3H]norepinephrine uptake inhibition in rat brain synaptosomes; type: biochemical; conditions: read-out: [3H]Norepinephrine uptake, IC50 at NET; rat brain synaptosomes (whole brain minus striatum and cerebellum); 10 nM [3H]norepinephrine; mean±SD, n=3
Procedure, shortened: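 Rats killed by CO2; synaptosomes from whole brain minus striatum and cerebellum. Unlabeled blockers were added to prevent uptake by competing transporters. Tissue was added to Krebs-phosphate buffer (pH 7.4; 0.05 mM pargyline, 1 mg/mL BSA and ascorbic acid) containing test compound and [3H]norepinephrine. Rapid GF/B filtration, scintillation counting, % control uptake.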

SERT = SERT (Rattus norvegicus, UniProt P31652); assay: [3H]serotonin uptake inhibition in rat brain synaptosomes; type: biochemical; conditions: for IC50: read-out: [3H]Serotonin uptake, IC50 at SERT, rat brain synaptosomes (whole brain minus striatum and cerebellum), 5 nM [3H]serotonin, mean±SD, n=3
Procedure, shortened: as §1

ICR mice [1] = assay: Locomotor activity; type: in vivo, mouse; conditions: for Doses producing significant increases in beam breaks compared to saline for the duration of the session (all time points): i.p., 10-min bins of 60-min session
Procedure, shortened: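 Male ICR mice got a single i.p. dose of test compound or saline (sterile saline vehicle, 10 ml/kg), n=8 per dose and n=16 for saline. Each was placed at once into a clear open-field chamber (47×25.5×22 cm) for a 60-min blinded session. Beam breaks were counted per 10-min bin and analysed by mixed-model ANOVA (time within, dose between), with p<0.05.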

ICR mice [2] = assay: Functional observational battery; type: in vivo, mouse; conditions: i.p., 15 min post-injection, p<0.0033
Procedure, shortened: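 Male ICR mice (n=8 per group; a single saline group of n=16) got one i.p. dose of test compound in sterile saline (10 ml/kg). A modified EPA functional observational battery was scored 15 min post-injection by a blinded technician in weeks 2–3. Each measure was analysed by Kruskal–Wallis ANOVA by ranks, corrected for ties, with corrected alpha p<0.0033.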

ICR mice [3] = assay: Locomotor activity with SCH23390 antagonist pretreatment; type: in vivo, mouse; conditions: SCH23390 0.03 mg/kg s.c., 60 min session
Procedure, shortened: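 In weeks 5 and 7, ICR mice got SCH23390 (0.03 mg/kg) or saline s.c. 30 min before an i.p. challenge with test compound or saline. Groups given the highest FOB dose were excluded, and the vehicle group was split between pretreatments. Total beam breaks were analysed by two-way ANOVA (dose × pretreatment).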

DAT, NET and SERT = conditions: ref Baumann et al., 2013b; cited from earlier work

Sequence of SERT (P31652 whole entry): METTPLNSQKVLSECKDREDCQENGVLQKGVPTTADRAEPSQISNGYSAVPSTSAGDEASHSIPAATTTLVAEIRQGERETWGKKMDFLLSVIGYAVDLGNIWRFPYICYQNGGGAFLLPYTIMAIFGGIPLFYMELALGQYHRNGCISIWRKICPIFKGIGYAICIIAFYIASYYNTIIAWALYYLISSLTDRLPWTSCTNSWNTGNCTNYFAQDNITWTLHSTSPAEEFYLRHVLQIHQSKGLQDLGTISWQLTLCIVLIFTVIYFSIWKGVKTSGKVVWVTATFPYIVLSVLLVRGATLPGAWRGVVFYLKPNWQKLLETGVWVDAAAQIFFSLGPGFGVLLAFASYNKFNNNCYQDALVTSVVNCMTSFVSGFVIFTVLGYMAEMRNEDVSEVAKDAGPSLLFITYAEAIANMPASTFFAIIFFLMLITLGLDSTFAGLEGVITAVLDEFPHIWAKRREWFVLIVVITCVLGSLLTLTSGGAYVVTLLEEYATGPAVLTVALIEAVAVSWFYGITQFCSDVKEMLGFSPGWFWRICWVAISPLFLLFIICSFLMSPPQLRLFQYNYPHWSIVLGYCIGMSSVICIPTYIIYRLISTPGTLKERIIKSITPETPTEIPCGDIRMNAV
Sequence of NET (Q63380 1-617): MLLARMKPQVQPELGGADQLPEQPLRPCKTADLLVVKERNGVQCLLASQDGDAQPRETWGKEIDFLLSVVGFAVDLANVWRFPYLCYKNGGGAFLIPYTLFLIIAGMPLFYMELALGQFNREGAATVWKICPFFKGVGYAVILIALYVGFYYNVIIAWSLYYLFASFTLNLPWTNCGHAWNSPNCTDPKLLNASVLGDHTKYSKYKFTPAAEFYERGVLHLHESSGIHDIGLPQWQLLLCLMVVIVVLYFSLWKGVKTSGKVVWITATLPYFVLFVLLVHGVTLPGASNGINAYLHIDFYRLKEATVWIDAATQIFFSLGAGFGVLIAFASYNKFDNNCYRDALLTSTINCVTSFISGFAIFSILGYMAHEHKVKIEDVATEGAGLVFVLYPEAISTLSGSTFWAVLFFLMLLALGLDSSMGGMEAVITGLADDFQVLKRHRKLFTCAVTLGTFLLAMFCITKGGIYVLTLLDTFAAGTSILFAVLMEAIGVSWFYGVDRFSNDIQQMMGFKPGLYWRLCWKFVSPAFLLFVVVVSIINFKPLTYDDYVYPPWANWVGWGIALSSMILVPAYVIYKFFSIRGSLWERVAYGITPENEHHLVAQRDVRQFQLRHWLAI
Sequence of DAT (P23977 whole entry): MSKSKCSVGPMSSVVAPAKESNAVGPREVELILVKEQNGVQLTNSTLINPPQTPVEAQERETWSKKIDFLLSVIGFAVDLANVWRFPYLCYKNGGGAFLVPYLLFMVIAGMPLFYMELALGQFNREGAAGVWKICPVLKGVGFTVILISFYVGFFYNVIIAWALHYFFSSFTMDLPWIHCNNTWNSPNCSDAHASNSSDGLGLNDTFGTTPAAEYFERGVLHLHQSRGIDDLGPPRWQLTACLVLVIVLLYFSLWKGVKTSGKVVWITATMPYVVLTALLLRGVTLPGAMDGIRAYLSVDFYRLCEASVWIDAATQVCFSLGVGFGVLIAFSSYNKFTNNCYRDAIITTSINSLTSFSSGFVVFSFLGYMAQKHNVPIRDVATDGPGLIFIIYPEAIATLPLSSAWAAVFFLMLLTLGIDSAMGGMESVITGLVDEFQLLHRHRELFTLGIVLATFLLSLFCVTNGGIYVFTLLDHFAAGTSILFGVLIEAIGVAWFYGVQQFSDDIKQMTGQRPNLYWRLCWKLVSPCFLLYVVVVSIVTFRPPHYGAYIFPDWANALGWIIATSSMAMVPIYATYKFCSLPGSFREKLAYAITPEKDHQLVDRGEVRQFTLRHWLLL

SMILES | DAT/SERT ratio (DAT) | IC50 (NET) | IC50 (SERT) | Time from session start with significantly increased beam breaks (ICR mice [1]; 10.0 mg/kg i.p., 60-min session) | Doses producing significant increases in beam breaks compared to saline for the duration of the session (all time points) (ICR mice [1]) | Grooming: direction of difference from saline and doses at which significant (ICR mice [2]) | Postinjection interval with significantly increased beam breaks (ICR mice [1]; 1.0 mg/kg i.p., 60-min session) | Effect of SCH23390 plus saline on activity compared to saline/saline group (ICR mice [3]) | fold weaker at blocking uptake of serotonin than catecholamine uptake (SERT; SERT versus DAT and NET uptake IC50) | Activity in the release assay (DAT, NET and SERT) | Time from session start with significantly increased beam breaks (ICR mice [1]; 3.0 mg/kg i.p., 60-min session)
CC(C(=O)c1ccccc1)N1CCCC1 (stereo not drawn) [α-PPP, α-pyrrolidinopropiophenone] | >51 | 0.445 ± 0.0392 µM | > 10 µM | 50 min | 30.0 mg/kg | 30 mg/kg | – | – | – | – | –
CCCC(C(=O)c1ccccc1)N1CCCC1 (stereo not drawn) [α-PVP, α-pyrrolidinovalerophenone] | >781 | 0.0142 ± 0.0012 µM | > 10 µM | – | 3.0 to 10.0 mg/kg | – | 20 to 50 min | – | – | – | –
CN1CCc2cc(Cl)c(O)cc2[C@@H](c2ccccc2)C1 [SCH23390] | – | – | – | – | – | – | – | did not significantly affect activity | – | – | –
CCCC(C(=O)c1ccc2c(c1)OCO2)N1CCCC1 (centres unmarked) [MDPV, 3,4-methylenedioxypyrovalerone] | 806 | 0.0259 ± 0.0056 µM | 3.31 ± 0.485 µM | – | 1.0 to 3.0 mg/kg | – | – | – | more than 100 fold | not active | –
CCC(C(=O)c1ccccc1)N1CCCC1 (stereo not drawn) [α-PBP, α-pyrrolidinobutiophenone] | >159 | 0.0915 ± 0.0128 µM | > 10 µM | – | 10.0 mg/kg | – | – | – | – | – | 40 min
